Screens deposited in PubChem by several laboratories.
Compounds with a hit are over-represented: about 1.7% of the library has one in this group of screens.
TPT1 inh: inhibitors of Candida albicans tRNA 2'-phosphotransferase TPT1. recombinant caTPT1, FP RNA substrate dephosphorylation. inhibition, % at 5 µM. 300,000 compounds, 0.81% hits. AID 1962;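 active = inhibition above the mean of all tested compounds plus 3 SD, set per screening campaign, cut at about 24% in these data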
Rpn11 block: inhibitors of human proteasome Rpn11 | calls only at 20 µM | 360,000 compounds, 0.59% hits | O00487 | human 26S proteasome, Ub4-pepOG fluorescence polarization; 20S core pre-blocked with epoxomicin;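 active = inhibition at 20 µM, scaled to each plate's controls, above about 33%, limit read from the data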
Target sequence (O00487 whole entry, looked up): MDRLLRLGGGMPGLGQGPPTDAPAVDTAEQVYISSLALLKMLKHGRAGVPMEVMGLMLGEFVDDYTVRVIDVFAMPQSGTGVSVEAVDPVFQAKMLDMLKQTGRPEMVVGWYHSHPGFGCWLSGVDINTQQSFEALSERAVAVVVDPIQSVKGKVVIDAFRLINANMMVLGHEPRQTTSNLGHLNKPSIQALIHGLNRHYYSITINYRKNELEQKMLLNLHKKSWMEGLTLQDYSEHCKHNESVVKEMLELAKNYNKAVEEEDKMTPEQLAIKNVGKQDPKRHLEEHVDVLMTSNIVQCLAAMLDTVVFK
HNF4A DNA FP: change in binding of human HNF4 alpha to DNA. HNF4a-FITC DNA binding, fluorescence polarization, 1 h. activity change, % at 10 µM. 360,000 compounds, 0.3% hits. AID 1224865; in the data active = activity change above about 30%, passing the limit was not always enough
IDE act: boosts human insulin-degrading enzyme activity in HEK cells. P14735. AID 493087. FAbeta-B cleavage, fluorescence polarization; 0% vehicle, 100% cell-free pure enzyme wells. 340,000 compounds, 0.073% hits. activation, % at 5.96 µM;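 active = activation above the mean of all tested compounds plus 3 SD, set per screening campaign, cut at about 17% in these data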
IDE inh: inhibits human insulin-degrading enzyme in HEK cells | AID 434962 | P14735 | inhibition, % at 5.59 µM | FAbetaB cleavage, fluorescence polarization | 320,000 compounds, 0.41% hits;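 active = percent inhibition above the average of all tested compounds plus 3 SD, set per screening campaign, cut at about 16% in these data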;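 note: IDE supplied by intact live HEK cells; FP after avidin binding of uncleaved biotin substrate so inhibition keeps polarization high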
CSN deneddyl inh: inhibitors of human CSN-mediated cullin deneddylation. Q92905. Purified CSN, SCF-Nedd8-OG deneddylation, fluorescence polarization. inhibition, % at 12.5 µM. 360,000 compounds, 0.38% hits. AID 651999;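 active = pattern-corrected inhibition above about 35%, with an unprinted fluorescence ratio check between 0.5 and 1.5, limit read from the data, passing the limit was not always enough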
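Test system: purified human Csn5 enzyme expressed in HEK293T cells. Amount: 0.24 nM enzyme. Reagent: SCFSkp2-Nedd8OG substrate at 10 nM final. Schedule: 90 min incubation of compound, enzyme and substrate at room temperature. Detection: fluorescence polarization. Read-out: % inhibition of substrate cleavage by Csn5.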
Numbers stand for hits; – = inactive; · = no result shown; + = active, no number.

SMILES	TPT1 inh	Rpn11 block	HNF4A DNA FP	IDE act	IDE inh	CSN deneddyl inh
Nc1nc(COC(=O)C2CC(=O)N(Cc3ccccc3Cl)C2)nc(Nc2ccccc2)n1 (configuration not stated)	·	–	–	–	–	–
CCOC(=O)Cn1nnc(-c2ccccc2)n1	–	–	–	–	–	–
COc1cc(/C=N/O)ccc1OCc1ccccc1Cl	–	–	–	–	–	–
COc1cccc(C2=NN(C(=O)c3ccc(C)o3)C(O)(C(F)(F)F)C2)c1 (configuration not stated)	–	–	–	–	–	–
COc1cc(O)c(C(C)=O)c(CC(=O)O)c1	–	–	–	–	–	35.0
c1nc(NC2CCCCC2)c2[nH]cnc2n1	–	–	–	–	–	44.9
CC(C(=O)O)N1C(=O)CSC1=S (configuration not stated)	–	–	88.4	–	–	–
Cc1ccc(C(=O)NCc2cccc(C(F)(F)F)c2)cc1S(=O)(=O)N1CCCCC1	·	–	–	–	·	–
O=C(CN1CCCN(S(=O)(=O)c2ccc(F)cc2)CC1)Nc1c(Cl)cccc1Cl	–	–	–	–	–	109
Cn1nc(C(F)(F)F)cc1-c1ccc(/C=C(\C#N)C(=O)c2ccccc2)s1	–	·	–	–	–	67.7
O=C(O)c1ccc(N2C(=O)/C(=C/C=C/c3ccccc3)SC2=S)cc1	–	–	–	–	–	–
CC(=O)c1c(O)c(C)c(O)c2c1OC1=CC(=O)/C(=C(/C)N)C(=O)C12C (configuration not stated)	·	–	–	·	·	–
COc1ccc2[nH]c(=O)c(CN(C3CCCCC3)C(c3nnnn3Cc3ccco3)C(C)C)cc2c1 (configuration not stated)	57	·	54	–	–	–
CCNC(=O)CSc1nc(-c2ccc(F)cc2)cs1	–	–	–	–	–	–
CCN1/C(=C/c2ccc3ccccc3[n+]2CCCS(=O)(=O)[O-])C=Cc2cc(C)ccc21	·	–	–	–	·	–
O=C(CCCN1C(=O)/C(=C/c2ccccc2)SC1=S)Nc1ccc(C(=O)O)c(O)c1	–	–	–	–	–	–
Cc1cc(=O)oc2cc(NC(=O)c3cc4ccccc4o3)ccc12	–	·	·	·	–	·
O=C(NCCc1ccccc1)c1cnc2ccccc2n1	–	–	–	–	–	–
S=C(NCCCN1CCOCC1)N1CCN(c2nc(-c3ccc(Cl)cc3)cs2)CC1	–	–	–	–	23	–
CCC(=Nc1ccccc1O)C1=C(O)CC(c2ccccc2)CC1=O (configuration not stated)	–	–	–	–	–	–
Cn1cnnc1SCC(=O)Nc1ccc(OCc2ccccc2)cc1	–	–	–	–	–	50
Cc1ccc(C(=O)Nc2cccc(-c3cn4ccccc4n3)c2)cc1	–	–	–	–	–	35.2
COc1ccccc1CCn1cnc(C)c1CC(C)C	·	·	–	·	·	61.8
O=c1ccc2c(-c3ccccc3)c3ccc(O)cc3oc-2c1	–	–	–	51.5	–	–
CCOC(=O)N/N=C(\C)c1ccc(Oc2ncccn2)cc1	–	–	–	–	–	–
SMILES	TPT1 inh	Rpn11 block	HNF4A DNA FP	IDE act	IDE inh	CSN deneddyl inh
O=C(Nc1cccc(-c2nc3cccnc3s2)c1)C1c2ccccc2Oc2ccccc21	·	–	47.3	–	·	76.2
Cc1ccc(O)c(NS(=O)(=O)c2cccc3nsnc23)c1	–	–	79	–	–	–
COc1ccc2c(c1)C(=O)O[C@@H](c1ccccc1)C[C@@H](O)C(=O)CC2	·	·	–	·	·	86.5
C#CCOCCOCCOCCNc1nc(N2CCN(C(=O)CCCCCCCCCCNC(=O)[C@@H](CCSC)n3cc(CCO)nn3)CC2)nc(N2CCN(C(=O)CCCCCCCCCCNC(=O)[C@H](CCCN=C(N)N)n3cc(C[C@@H](C)CC)nn3)CC2)n1	–	+	–	45	–	131
O=C(NCC1CC1)c1onc(CSc2ccc(F)c(F)c2)c1C(=O)NCC1CC1	–	–	–	65	–	–
Cc1ccc(-c2c(C(=O)Nc3ccccc3C)c(C)[nH]c(=S)c2C#N)o1	–	–	–	·	–	–
CC(=O)Nc1ccc(NC(=O)CSc2ccc3nnc(CCNC(=O)c4ccccc4)n3n2)cc1	–	–	–	–	–	–
COP(=O)(OC)c1nc(-c2cccc3ccccc23)oc1NCc1ccccc1	–	–	–	–	–	85
COCCCn1c(=O)/c(=C\c2ccc(OC(F)F)c(OC)c2)s/c1=C(/C#N)C(=O)NCCOC	–	·	74	–	–	57
